# From ChEMBL document CHEMBL1130082, “5,6-Cis-penems: broad-spectrum anti-methicillin-resistant Staphylococcus aureus beta-lactam antibiotics” (1997)
# Columns and labels:
# Type in all cases: functional
# [1] = test system: Klebsiella pneumoniae; test: Minimum inhibitory concentration was determined in heart infusion agar medium against Klebsiella pneumoniae PCI 602
# Outline: (§1)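 Agar dilution on heart infusion agar, inoculum 10^6 cells/mL, incubated 24 h at 37 °C; the MIC is read as the lowest concentration that inhibits growth.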
# [2] = test system: Bacillus subtilis; test: Minimum inhibitory concentration was determined in heart infusion agar medium against Bacillus subtilis ATCC 6633; outline: as §1
# [3] = test system: Enterococcus faecalis; test: Minimum inhibitory concentration was determined in heart infusion agar medium against Enterococcus faecalis ATCC 19433; outline: as §1
# [4] = test system: Serratia marcescens; test: Minimum inhibitory concentration was determined in heart infusion agar medium against Serratia marcescens IAM 1136; outline: as §1
# [5] = test system: Staphylococcus aureus; test: Minimum inhibitory concentration was determined in heart infusion agar medium against Staphylococcus aureus(MRSA); outline: as §1
# [6] = test system: Escherichia coli; test: Minimum inhibitory concentration was determined in heart infusion agar medium against Escherichia coli NIHJ JC-2; outline: as §1
# [7] = test system: Escherichia coli; test: Minimum inhibitory concentration was determined in heart infusion agar medium against […] organism Escherichia coli KC-14/RGN 823; outline: as §1
# [8] = test system: Pseudomonas aeruginosa; test: Minimum inhibitory concentration was determined in heart infusion agar medium against Pseudomonas aeruginosa PAO-1; outline: as §1
# [9] = test system: Enterobacter cloacae; test: Minimum inhibitory concentration was determined in heart infusion agar medium against […] organism Enterobacter cloacae NTCC9394; outline: as §1
# [10] = test system: Citrobacter freundii; test: Minimum inhibitory concentration was determined in heart infusion agar medium against […] organism Citrobacter freundii GN7391; outline: as §1
# [11] = test system: Proteus vulgaris; test: Minimum inhibitory concentration was determined in heart infusion agar medium against Proteus vulgaris GN 7919; outline: as §1
# [12] = test system: Staphylococcus aureus; test: Minimum inhibitory concentration was determined in heart infusion agar medium against Staphylococcus aureus 209P JC-1; outline: as §1
MIC [1],MIC [2],MIC [3],MIC [4],MIC [5],MIC [6],MIC [7],MIC [8],MIC [9],MIC [10],MIC [11],MIC [12],SMILES
0.1 µg/mL,< 0.025 µg/mL,0.78 µg/mL,1.56 µg/mL,3.13 µg/mL,0.2 µg/mL,0.78 µg/mL,6.25 µg/mL,0.39 µg/mL,6.25 µg/mL,0.78 µg/mL,0.1 µg/mL,CC[C@H](O)[C@@H]1C(=O)N2C(C(=O)[O-])=C(S[C@@H]3CCN(CC(=O)c4ccccc4)C3)S[C@H]12.[Na+]
1.56 µg/mL,0.05 µg/mL,0.39 µg/mL,25 µg/mL,6.25 µg/mL,3.13 µg/mL,> 100 µg/mL,> 100 µg/mL,> 100 µg/mL,> 100 µg/mL,1.56 µg/mL,0.39 µg/mL,CC[C@H](O)[C@@H]1C(=O)N2C(C(=O)[O-])=C([C@H]3CCCO3)S[C@H]12.[Na+]
12.5 µg/mL,0.78 µg/mL,25 µg/mL,> 100 µg/mL,> 100 µg/mL,100 µg/mL,12.5 µg/mL,> 100 µg/mL,> 100 µg/mL,> 100 µg/mL,25 µg/mL,0.78 µg/mL,CC[C@@H](O)[C@H]1C(=O)N2C(C(=O)[O-])=C([C@H]3CCCO3)S[C@H]12.[Na+]
6.25 µg/mL,0.2 µg/mL,0.2 µg/mL,50 µg/mL,12.5 µg/mL,25 µg/mL,50 µg/mL,100 µg/mL,> 100 µg/mL,> 100 µg/mL,1.56 µg/mL,0.78 µg/mL,CC[C@H](O)[C@@H]1C(=O)N2C(C(=O)[O-])=C(c3ccccc3)S[C@H]12.[Na+]
0.39 µg/mL,0.05 µg/mL,1.56 µg/mL,3.13 µg/mL,3.13 µg/mL,0.2 µg/mL,0.78 µg/mL,12.5 µg/mL,0.78 µg/mL,6.25 µg/mL,0.78 µg/mL,0.1 µg/mL,CC[C@H](O)[C@@H]1C(=O)N2C(C(=O)[O-])=C(S[C@@H]3CCNC3)S[C@H]12.[Na+]
0.2 µg/mL,< 0.025 µg/mL,0.78 µg/mL,6.25 µg/mL,> 100 µg/mL,0.1 µg/mL,0.1 µg/mL,> 100 µg/mL,1.56 µg/mL,25 µg/mL,3.13 µg/mL,0.05 µg/mL,C[C@@H](O)[C@H]1C(=O)N2C(C(=O)[O-])=C([C@H]3CCCO3)S[C@H]12.[Na+] [FAROPENEM SODIUM]
0.78 µg/mL,0.05 µg/mL,0.39 µg/mL,25 µg/mL,25 µg/mL,0.78 µg/mL,25 µg/mL,> 100 µg/mL,100 µg/mL,> 100 µg/mL,1.56 µg/mL,0.78 µg/mL,C[C@@H](O)[C@H]1C(=O)N2C(C(=O)O)=C([C@H]3CCCO3)S[C@H]12 [FAROPENEM]

SMILES,MIC [1],MIC [2],MIC [3],MIC [4],MIC [5],MIC [6],MIC [7],MIC [8],MIC [9],MIC [10],MIC [11],MIC [12]
"CC(O)[C@H]1C(=O)N2C(C(=O)O)=C(SCCNC=N)C[C@H]12 (single isomer, unassigned) [IMIPENEM ANHYDROUS]",0.2 µg/mL,< 0.025 µg/mL,0.78 µg/mL,0.78 µg/mL,> 100 µg/mL,0.2 µg/mL,0.1 µg/mL,1.56 µg/mL,0.2 µg/mL,0.39 µg/mL,3.13 µg/mL,< 0.025 µg/mL
